Source: ChEMBL document CHEMBL1124514, “Synthesis and antiviral activity of the nucleotide analogue (S)-1-[3-hydroxy-2-(phosphonylmethoxy)propyl]cytosine” (1989)
Converted amounts (≈) assume the structure as drawn.

Legend:
Type in all cases: functional
Human alphaherpesvirus 2 [1] = experiment: Antiviral activity determined by plaque-reduction assay against Herpes simplex virus type 2, G strain in Vero cells; conditions: Human alphaherpesvirus 2, Vero; read-out: ID50 (the source's name)
Method in brief: (§1)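 Plaque reduction: confluent monolayers (Vero for HSV, MRC-5 for HCMV) infected with 30-50 PFU in PBS, 1 h adsorption, then compound dilutions in EMEM with 10% fetal bovine serum; 48 h at 37 °C, 5% CO2; fixed, Carbol fuchsin stained, plaques counted. ID50 = concentration reducing plaque number by 50% versus virus control.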

Human betaherpesvirus 5 = experiment: Antiviral activity determined by plaque-reduction assay against Human cytomegalovirus, AD-169 strain in MRC-5 cells; conditions: Human betaherpesvirus 5, MRC5; read-out: ID50 (the source's name); method in brief: as §1
Human alphaherpesvirus 1 [2] = experiment: Antiviral activity of the compound, determined by plaque-reduction assay against thymidine kinase deficient Herpes simplex virus type 1, Z826 strain in Vero cells; conditions: Human alphaherpesvirus 1, Vero; read-out: ID50 (the source's name); method in brief: as §1
Human alphaherpesvirus 1 [3] = experiment: Antiviral activity of the compound, determined by plaque-reduction assay against Herpes simplex virus (HSV) type 1, BW5 strain in Vero cells; conditions: Human alphaherpesvirus 1, Vero; read-out: ID50 (the source's name); method in brief: as §1
Human alphaherpesvirus 1 [4] = experiment: In vitro antiviral activity of the compound, determined by plaque-reduction assay against thymidine kinase deficient Herpes simplex virus type 1, Z826 strain in Vero cells; conditions: Human alphaherpesvirus 1, Vero; read-out: ID50 (the source's name); method in brief: as §1
Cavia porcellus [5] = species on record: Cavia porcellus; experiment: Total score of lesion formation in HSV-1 cutaneous infection in guinea pig at 5% ACV
Cavia porcellus [6] = species on record: Cavia porcellus; experiment: Duration of time of healing period in HSV-1 cutaneous infection in guinea pig at 5%ACV
Cavia porcellus [7] = species on record: Cavia porcellus; experiment: Total score of healing period in HSV-1 cutaneous infection in guinea pig at 5% ACV
Human alphaherpesvirus 1 [8] = experiment: In vitro antiviral activity of the compound, determined by plaque-reduction assay against Herpes simplex virus (HSV) type 1, BW5 strain in Vero cells; conditions: Human alphaherpesvirus 1, Vero; read-out: ID50 (the source's name); method in brief: as §1
Mus musculus [9] = experiment: Percentage survival of mice after intraperitoneal administration of compound at 200 mg/kg per day in experiment 1; survival/ tested =3/4; conditions: ip
Mus musculus [10] = experiment: Percentage survival of mice after intraperitoneal administration of compound at 100 mg/kg per day in experiment 1; survival/ tested =7/10; conditions: ip
Method in brief: (§2)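 Female Swiss mice (16–18 g) infected ip with (2-6) × 10^2 PFU HSV 1 HL-34, randomized into groups of 10. Ip dosing started 3 h postinfection, twice daily for 5 consecutive days; vehicle 0.2% carboxymethylcellulose with 0.2% Tween 80 in water. Mortality followed 21 days; survival by Fisher's exact test, mean survival time by Gehan-Wilcoxon.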

Cavia porcellus [11] = species on record: Cavia porcellus; experiment: Mean of severity score obtained from five different individuals at 5% ACV
Mus musculus [12] = experiment: Percentage survival of mice after intraperitoneal administration of compound at 50 mg/kg per day in experiment 1; survival/ tested =5/10; conditions: ip; method in brief: as §2
Cavia porcellus [13] = species on record: Cavia porcellus; experiment: Duration of time of lesion formation in HSV-1 cutaneous infection in guinea pig at 5%ACV
Mus musculus [14] = experiment: Percentage survival of mice after intraperitoneal administration of compound at 200 mg/kg per day in experiment 2; survival/ tested =7/9; conditions: ip; method in brief: as §2
Human alphaherpesvirus 2 [15] = experiment: In vitro antiviral activity determined by plaque-reduction assay against Herpes simplex virus type 2, G strain in Vero cells; conditions: Human alphaherpesvirus 2, Vero; read-out: ID50 (the source's name); method in brief: as §1
Mus musculus [16] = experiment: Mean survival time of mice was determined after intraperitoneal administration of compound at 1 mg/kg per day in experiment 2; method in brief: as §2
Mus musculus [17] = experiment: Mean survival time of mice was determined after intraperitoneal administration of compound at 10 mg/kg per day in experiment 1; method in brief: as §2
Mus musculus [18] = experiment: Percentage survival of mice after intraperitoneal administration of compound at 10 mg/kg per day in experiment 2; survival/ tested =10/10; conditions: ip; method in brief: as §2
Mus musculus [19] = experiment: Mean survival time of mice was determined after intraperitoneal administration of compound at 10 mg/kg per day in experiment 2; method in brief: as §2
Cavia porcellus [20] = species on record: Cavia porcellus; experiment: Duration of time of healing period in HSV-1 cutaneous infection in guinea pig at 1% HPMPC
Cavia porcellus [21] = species on record: Cavia porcellus; experiment: Total score of healing period in HSV-1 cutaneous infection in guinea pig 1%HPMPC
Cavia porcellus [22] = species on record: Cavia porcellus; experiment: Mean of severity score obtained from five different individuals at 0.1% HPMPC
Cavia porcellus [23] = species on record: Cavia porcellus; experiment: Duration of time of lesion formation in HSV-1 cutaneous infection in guinea pig at 5% HPMPC
Cavia porcellus [24] = species on record: Cavia porcellus; experiment: Duration of time of healing period in HSV-1 cutaneous infection in guinea pig at 0.1% HPMPC
Cavia porcellus [25] = species on record: Cavia porcellus; experiment: Total score of healing period in HSV-1 cutaneous infection in guinea pig at 0.1% HPMPC
Cavia porcellus [26] = species on record: Cavia porcellus; experiment: Duration of time of lesion formation in HSV-1 cutaneous infection in guinea pig at 0.1% HPMPC
Cavia porcellus [27] = species on record: Cavia porcellus; experiment: Total score of healing period in HSV-1 cutaneous infection in guinea pig at 5% HPMPC
Cavia porcellus [28] = species on record: Cavia porcellus; experiment: Duration of time of lesion formation in HSV-1 cutaneous infection in guinea pig at 1% HPMPC
Cavia porcellus [29] = species on record: Cavia porcellus; experiment: Total score of lesion formation in HSV-1 cutaneous infection in guinea pig at 0.1% HPMPC
Mus musculus [30] = experiment: Mean survival time of mice was determined after intraperitoneal administration of compound at 100 mg/kg per day in experiment 1; method in brief: as §2
Mus musculus [31] = experiment: Percentage survival of mice after intraperitoneal administration of compound at 1 mg/kg per day in experiment 2; survival/ tested =9/10; conditions: ip; method in brief: as §2
Mus musculus [32] = experiment: Percentage survival of mice after intraperitoneal administration of compound at 200 mg/kg per day in experiment 1; survival/ tested =10/10; conditions: ip; method in brief: as §2
Mus musculus [33] = experiment: Percentage survival of mice after intraperitoneal administration of compound at 100 mg/kg per day in experiment 1; survival/ tested =10/10; conditions: ip; method in brief: as §2
Cavia porcellus [34] = species on record: Cavia porcellus; experiment: Duration of time of healing period in HSV-1 cutaneous infection in guinea pig at 5% HPMPC
Cavia porcellus [35] = species on record: Cavia porcellus; experiment: Total score of lesion formation in HSV-1 cutaneous infection in guinea pig at 5% HPMPC
Cavia porcellus [36] = species on record: Cavia porcellus; experiment: Total score of lesion formation in HSV-1 cutaneous infection in guinea pig at 1% HPMPC
Mus musculus [37] = experiment: Percentage survival of mice after intraperitoneal administration of compound at 0.1 mg/kg per day in experiment 2; survival/ tested =5/10; conditions: ip; method in brief: as §2
Mus musculus [38] = experiment: Percentage survival of mice after intraperitoneal administration of compound at 10 mg/kg per day in experiment 1; survival/ tested =10/10; conditions: ip; method in brief: as §2
Mus musculus [39] = experiment: Mean survival time of mice was determined after intraperitoneal administration of compound at 200 mg/kg per day in experiment 1; method in brief: as §2
Cavia porcellus [40] = species on record: Cavia porcellus; experiment: Mean of severity score obtained from five different individuals at 1% HPMPC
Mus musculus [41] = experiment: Mean survival time of mice was determined after intraperitoneal administration of compound at 0.1 mg/kg per day in experiment 2; method in brief: as §2
Cavia porcellus [42] = species on record: Cavia porcellus; experiment: Mean of severity score obtained from five different individuals at 5% HPMPC

## Nc1ncnc2c1ncn2C[C@@H](CO)OCP(=O)(O)O
Human alphaherpesvirus 2 [1]
  IC50: 25.2 µg/mL (≈ 83.1 µM)
Human betaherpesvirus 5
  IC50: 0.27 µg/mL (≈ 0.89 µM)
Human alphaherpesvirus 1 [2]
  IC50: 3.2 µg/mL (≈ 10.6 µM)
Human alphaherpesvirus 1 [3]
  IC50: 9.3 µg/mL (≈ 30.7 µM)

## Nc1ccn(CCOCP(=O)(O)O)c(=O)n1
Human alphaherpesvirus 2 [1]
  IC50: > 100 µg/mL
Human betaherpesvirus 5
  IC50: > 2.7 µg/mL
Human alphaherpesvirus 1 [3]
  IC50: > 100 µg/mL

## Nc1nc2c(ncn2COCCO)c(=O)[nH]1 [ACYCLOVIR]
Human alphaherpesvirus 1 [4]
  IC50: 4.3 µg/mL (≈ 19.1 µM)
Cavia porcellus [5]
  Total score: 14
Cavia porcellus [6]
  Duration time: 4.2
Cavia porcellus [7]
  Total score: 60.4
Human alphaherpesvirus 1 [8]
  IC50: 0.5 µg/mL (≈ 2.22 µM)
Mus musculus [9]
  survival at 200 mg/kg/day: 75%
Mus musculus [10]
  survival at 100 mg/kg/day: 70%
Cavia porcellus [11]
  Severity mean: 2.4
Mus musculus [12]
  survival at 50 mg/kg/day: 50%
Cavia porcellus [13]
  Duration time: 5.4
Mus musculus [14]
  survival at 200 mg/kg/day: 78%
Human alphaherpesvirus 2 [15]
  IC50: 0.3 µg/mL (≈ 1.33 µM)

## Nc1ccn(C[C@@H](CO)OCP(=O)(O)O)c(=O)n1.O.O [CIDOFOVIR]
Mus musculus [16]
  Mean survival time: 19.7 days
Mus musculus [17]
  Mean survival time: 21 days
Mus musculus [18]
  survival at 10 mg/kg/day: 100%
Mus musculus [19]
  Mean survival time: 21 days
Cavia porcellus [20]
  Duration time: 3.8
Cavia porcellus [21]
  Total score: 75
Cavia porcellus [22]
  Severity mean: 1.4
Cavia porcellus [23]
  Duration time: 2.2
Cavia porcellus [24]
  Duration time: 4.4
Cavia porcellus [25]
  Total score: 72.8
Cavia porcellus [26]
  Duration time: 3.8
Cavia porcellus [27]
  Total score: 85.4
Cavia porcellus [28]
  Duration time: 3.8
Cavia porcellus [29]
  Total score: 8.2
Mus musculus [30]
  Mean survival time: 21 days
Human alphaherpesvirus 2 [1]
  IC50: 2.3 µg/mL
Mus musculus [31]
  survival at 1 mg/kg/day: 90%
Mus musculus [32]
  survival at 200 mg/kg/day: 100%
Mus musculus [33]
  survival at 100 mg/kg/day: 100%
Human betaherpesvirus 5
  IC50: 0.22 µg/mL
Human alphaherpesvirus 1 [2]
  IC50: 0.7 µg/mL
Cavia porcellus [34]
  Duration time: 4.2
Cavia porcellus [35]
  Total score: 3
Cavia porcellus [36]
  Total score: 7
Mus musculus [37]
  survival at 0.1 mg/kg/day: 50%
Mus musculus [38]
  survival at 10 mg/kg/day: 100%
Mus musculus [39]
  Mean survival time: 21 days
Cavia porcellus [40]
  Severity mean: 1
Mus musculus [41]
  Mean survival time: 14.9 days
Cavia porcellus [42]
  Severity mean: 0.8
Human alphaherpesvirus 1 [3]
  IC50: 5.4 µg/mL

## Nc1nc2c(ncn2COC(CO)CO)c(=O)[nH]1 [GANCICLOVIR]
Human alphaherpesvirus 2 [1]
  IC50: 0.94 µg/mL (≈ 3.68 µM)
Human betaherpesvirus 5
  IC50: 1.8 µg/mL (≈ 7.05 µM)
Human alphaherpesvirus 1 [2]
  IC50: > 10 µg/mL
Human alphaherpesvirus 1 [3]
  IC50: 0.23 µg/mL (≈ 0.901 µM)
